The source made the active and inactive calls. No cut-off for these calls is given here.
Columns and labels:
Platelet [1] = test: Inhibition of adenosine diphosphate-induced platelet aggregation in rabbit platelet rich plasma by Born's turbidimetric method; type: functional; settings: Oryctolagus cuniculus
Outline: (§1)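 Rabbit carotid blood in 3.8% sodium citrate (9:1); PRP by 500g spin for 10 min, PPP by a further 3000g spin for 10 min. PRP was preincubated in duplicate for 5 min at 37 °C with vehicle or agent (0.1, 0.2, 0.4, 0.8, 1.6 mM). Aggregation was triggered by ADP (10 μM final) or AA (1 mM), and maximal light transmission was read within 5 min, within 3 h of collection. Inhibition % = 100 × (1 − treated/control); IC50 was calculated.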

Rattus norvegicus [2] = test: Antithrombotic activity in Sprague-Dawley rat arteriovenous shunt model assessed as reduction of thrombus dry weight at 30 mg/kg, po qd for 5 consecutive days; type: functional; design: scale not given: the % may be the effect or the level left
Outline: (§2)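 Male SD rats were dosed by gavage in saline daily for 5 days (n = 12/group). An A-V shunt linked the right carotid artery to the left jugular vein: a saline-filled 14 cm polyethylene tube holding 6 cm of four braided silk threads. After 15 min of flow, the threads were weighed wet, then dried 6 h at room temperature and reweighed, less the pre-experiment thread weight.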

Platelet [3] = test: Ratio of 3-nbutylphthalide to compound for adenosine diphosphate-induced platelet aggregation in rabbit platelet rich plasma at 0.1 mM; type: functional, Oryctolagus cuniculus
Rattus norvegicus [4] = test: Anticerebral ischemic activity in Sprague-Dawley rat middle cerebral artery occlusion model assessed as reduction in infarct size in brain at 30 mg/kg, ig for 7 consecutive days by TTC assay; type: functional; design: scale not given: the % may be the effect or the level left; settings: route intragastric
Outline: (§3)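 SD rats, chloral hydrate 350 mg/kg ip anaesthesia; right MCA occluded 2 h by silicone-tipped 4-0 nylon filament via ECA into ICA (>80% CBF drop by laser Doppler, 37 ± 0.5 °C), then reperfusion. Dosed in normal saline orally daily 7 days before ischemia. At 24 h, 2-mm coronal slices stained 2% TTC 30 min 37 °C; infarct area as % of whole brain; n = 6.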

Rattus norvegicus [5] = test: Anticerebral ischemic activity in Sprague-Dawley rat middle cerebral artery occlusion model assessed as reduction of water content in brain at 30 mg/kg, ig for 7 consecutive days; type: functional, organism-based; design: dose 30 mg/kg
Outline: (§4)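 Rats given oral saline-vehicle pretreatment for 7 days underwent 2 h suture MCAO plus reperfusion. At 24 h the animals were decapitated and brains weighed wet, then dried at 105 °C for 24 h. Water % = (wet − dry)/wet × 100; n = 6/group.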

Plasma = test: Anticoagulant activity in rabbit plasma assessed as length of activated partial thromboplastin time; type: functional, cell-free; settings: Oryctolagus cuniculus
Platelet [6] = test: Inhibition of adenosine diphosphate-induced platelet aggregation in rabbit platelet rich plasma at 0.1 mM by Born's turbidimetric method; type: functional; settings: Oryctolagus cuniculus; outline: as §1
Platelet [7] = test: Ratio of aspirin to compound for adenosine diphosphate-induced platelet aggregation in rabbit platelet rich plasma at 0.1 mM; type: functional, Oryctolagus cuniculus
PC-12 [8] = test: Antioxidant activity in rat PC12 cells assessed as inhibition of hydrogen peroxide induced cytotoxicity at 10 uM treated for 2 hrs prior to H2O2 challenge measured after 1 hr by MTT assay (reference value: 52.45%); type: functional; design: scale not given: the % may be the effect or the level left
Rattus norvegicus [9] = test: Anticerebral ischemic activity in Sprague-Dawley rat middle cerebral artery occlusion model assessed as reduction in neurological deficit score at 90 mg/kg, ig for 7 consecutive days by Longa's method; type: functional; design: scale not given: the % may be the effect or the level left; settings: route intragastric
Outline: (§5)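 SD rats were dosed orally in normal saline for 7 days before ischemia (n = 12/group). They were anesthetized ip with 350 mg/kg chloral hydrate and given MCAO with a silicone-tipped 4-0 nylon suture for 2 h, then reperfusion. Occlusion was confirmed as >80% CBF drop by laser Doppler, with core temperature held at 37 °C. Deficits were scored blinded by modified Longa's method 24 h after reperfusion.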

PC-12 [10] = test: Antioxidant activity in rat PC12 cells assessed as inhibition of hydroxyl radical-induced cytotoxicity at 10 uM treated for 2 hrs prior to H2O2/Fe+ challenge measured after 1 hr by MTT assay (reference value: 61.95%); type: functional; design: scale not given: the % may be the effect or the level left
Platelet [11] = test: Ratio of 3-nbutylphthalide to compound for arachidonic acid-induced platelet aggregation in rabbit platelet rich plasma at 0.1 mM; type: functional, Oryctolagus cuniculus
Rattus norvegicus [12] = test: Antioxidant activity in Sprague-Dawley rat middle cerebral artery occlusion model assessed as increase in superoxide dismutase activity at 30 mg/kg, ig for 7 consecutive days; type: functional; settings: route intragastric
Outline: (§6)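 Rats pretreated orally in saline for 7 days underwent 2 h MCAO with reperfusion. At 24 h brains were removed, rinsed in cold 0.9% saline, blotted and stored at −70 °C. After protein quantification, GSH, SOD activity and MDA were measured with commercial kits; n = 12/group.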

Rattus norvegicus [13] = test: Antithrombotic activity in Sprague-Dawley rat arteriovenous shunt model assessed as reduction of thrombus wet weight at 90 mg/kg, po qd for 5 consecutive days; type: functional; design: scale not given: the % may be the effect or the level left; outline: as §2
Rattus norvegicus [14] = test: Antioxidant activity in Sprague-Dawley rat middle cerebral artery occlusion model assessed as increase in superoxide dismutase activity at 90 mg/kg, ig for 7 consecutive days; type: functional; settings: route intragastric; outline: as §6
Rattus norvegicus [15] = test: Anticerebral ischemic activity in Sprague-Dawley rat middle cerebral artery occlusion model assessed as reduction in loss of hippocampal neurons at 90 mg/kg, ig for 7 consecutive days by hematoxylin-eosin staining; type: functional, organism-based; design: dose 90 mg/kg
Outline: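 Rats dosed ig in saline for 7 days before 2 h MCAO/reperfusion. Brain tissue sections from the ischemic side were stained with hematoxylin–eosin and examined at ×200 for hippocampal neuron loss; n = 6/group.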

Rattus norvegicus [16] = test: Anticerebral ischemic activity in Sprague-Dawley rat middle cerebral artery occlusion model assessed as reduction in infarct size in brain at 90 mg/kg, ig for 7 consecutive days by TTC assay; type: functional; design: scale not given: the % may be the effect or the level left; settings: route intragastric; outline: as §3
Rattus norvegicus [17] = test: Anticerebral ischemic activity in Sprague-Dawley rat middle cerebral artery occlusion model assessed as reduction in neurological deficit score at 30 mg/kg, ig for 7 consecutive days by Longa's method; type: functional; design: scale not given: the % may be the effect or the level left; settings: route intragastric; outline: as §5
Rattus norvegicus [18] = test: Antioxidant activity in Sprague-Dawley rat middle cerebral artery occlusion model assessed as decrease in malondialdehyde level in brain at 90 mg/kg, ig for 7 consecutive days; type: functional; design: scale not given: the % may be the effect or the level left; settings: route intragastric; outline: as §6
Rattus norvegicus [19] = test: Antithrombotic activity in Sprague-Dawley rat arteriovenous shunt model assessed as reduction of thrombus wet weight at 30 mg/kg, po qd for 5 consecutive days; type: functional; design: scale not given: the % may be the effect or the level left; outline: as §2
Rattus norvegicus [20] = test: Antioxidant activity in Sprague-Dawley rat middle cerebral artery occlusion model assessed as decrease in malondialdehyde level in brain at 30 mg/kg, ig for 7 consecutive days; type: functional; design: scale not given: the % may be the effect or the level left; settings: route intragastric; outline: as §6
Rattus norvegicus [21] = test: Antioxidant activity in Sprague-Dawley rat middle cerebral artery occlusion model assessed as increase in glutathione level in brain at 90 mg/kg, ig for 7 consecutive days; type: functional; settings: route intragastric; outline: as §6
Platelet [22] = test: Ratio of edaravone to compound for adenosine diphosphate-induced platelet aggregation in rabbit platelet rich plasma at 0.1 mM; type: functional, Oryctolagus cuniculus
Platelet [23] = test: Inhibition of arachidonic acid-induced platelet aggregation in rabbit platelet rich plasma at 0.1 mM by Born's turbidimetric method; type: functional; settings: Oryctolagus cuniculus; outline: as §1
Rattus norvegicus [24] = test: Anticerebral ischemic activity in Sprague-Dawley rat middle cerebral artery occlusion model assessed as reduction of water content in brain at 90 mg/kg, ig for 7 consecutive days; type: functional, organism-based; design: dose 90 mg/kg; outline: as §4
Rattus norvegicus [25] = test: Antithrombotic activity in Sprague-Dawley rat arteriovenous shunt model assessed as reduction of thrombus dry weight at 90 mg/kg, po qd for 5 consecutive days; type: functional; design: scale not given: the % may be the effect or the level left; outline: as §2
Platelet [26] = test: Inhibition of arachidonic acid-induced platelet aggregation in rabbit platelet rich plasma by Born's turbidimetric method; type: functional; settings: Oryctolagus cuniculus; outline: as §1
Rattus norvegicus [27] = test: Antioxidant activity in Sprague-Dawley rat middle cerebral artery occlusion model assessed as increase in glutathione level in brain at 80 mg/kg, ig for 7 consecutive days; type: functional; settings: route intragastric; outline: as §6
Rattus norvegicus [28] = test: Antioxidant activity in Sprague-Dawley rat middle cerebral artery occlusion model assessed as decrease in malondialdehyde level in brain at 80 mg/kg, ig for 7 consecutive days; type: functional; design: scale not given: the % may be the effect or the level left; settings: route intragastric; outline: as §6
Rattus norvegicus [29] = test: Anticerebral ischemic activity in Sprague-Dawley rat middle cerebral artery occlusion model assessed as reduction in neurological deficit score at 80 mg/kg, ig for 7 consecutive days by Longa's method; type: functional; design: scale not given: the % may be the effect or the level left; settings: route intragastric; outline: as §5
Rattus norvegicus [30] = test: Anticerebral ischemic activity in Sprague-Dawley rat middle cerebral artery occlusion model assessed as reduction in infarct size in brain at 80 mg/kg, ig for 7 consecutive days by TTC assay; type: functional; design: scale not given: the % may be the effect or the level left; settings: route intragastric; outline: as §3
Rattus norvegicus [31] = test: Antithrombotic activity in Sprague-Dawley rat arteriovenous shunt model assessed as reduction of thrombus wet weight at 80 mg/kg, po qd for 5 consecutive days; type: functional; design: scale not given: the % may be the effect or the level left; outline: as §2
Rattus norvegicus [32] = test: Antioxidant activity in Sprague-Dawley rat middle cerebral artery occlusion model assessed as increase in superoxide dismutase activity at 80 mg/kg, ig for 7 consecutive days; type: functional; settings: route intragastric; outline: as §6
Rattus norvegicus [33] = test: Antithrombotic activity in Sprague-Dawley rat arteriovenous shunt model assessed as reduction of thrombus dry weight at 80 mg/kg, po qd for 5 consecutive days; type: functional; design: scale not given: the % may be the effect or the level left; outline: as §2
Rattus norvegicus [34] = test: Anticerebral ischemic activity in Sprague-Dawley rat middle cerebral artery occlusion model assessed as reduction of water content in brain at 80 mg/kg, ig for 7 consecutive days; type: functional, organism-based; design: dose 80 mg/kg; outline: as §4

SMILES: CCCCCC1SC(=O)c2ccccc21 (racemic)
- IC50 (Platelet [1]): 420 µM
- Activity (Rattus norvegicus [2]): 32.85%
- Ratio (Platelet [3]): 1.65
- Activity (Rattus norvegicus [4]): 35.5%
- Activity (Rattus norvegicus [5]): inactive
- Activity (Plasma): inactive
- inhibition at 100 µM (Platelet [6]): 15.6%
- Ratio (Platelet [7]): 1.45
- Activity (PC-12 [8]): 77.23%
- Activity (Rattus norvegicus [9]): 37.45%
- Activity (PC-12 [10]): 86.08%
- Ratio (Platelet [11]): 2.02
- Activity (Rattus norvegicus [12]): 25.87%
- Activity (Rattus norvegicus [13]): 39.7%
- Activity (Rattus norvegicus [14]): 39.77%
- Activity (Rattus norvegicus [15]): Active
- Activity (Rattus norvegicus [16]): 59.62%
- Activity (Rattus norvegicus [17]): 25.09%
- Activity (Rattus norvegicus [18]): 40.9%
- Activity (Rattus norvegicus [19]): 27.35%
- Activity (Rattus norvegicus [20]): 23.66%
- Activity (Rattus norvegicus [21]): 82.67%
- Ratio (Platelet [22]): 1.36
- inhibition at 100 µM (Platelet [23]): 35.2%
- Activity (Rattus norvegicus [24]): Active
- Activity (Rattus norvegicus [25]): 43.33%
- IC50 (Platelet [26]): 210 µM

SMILES: CCCCC1OC(=O)c2ccccc21 (racemic) [RAC-3-N-BUTYLPHTHALIDE]
- IC50 (Platelet [1]): > 1000 µM
- Activity (Rattus norvegicus [27]): 40.83%
- Activity (Plasma): inactive
- inhibition at 100 µM (Platelet [6]): 9.5%
- Activity (Rattus norvegicus [28]): 25.73%
- Activity (PC-12 [8]): 68.05%
- Activity (PC-12 [10]): 73.05%
- Activity (Rattus norvegicus [29]): 31.47%
- Activity (Rattus norvegicus [30]): 40.04%
- Activity (Rattus norvegicus [31]): 23.58%
- Activity (Rattus norvegicus [32]): 33.61%
- Activity (Rattus norvegicus [33]): 26.9%
- inhibition at 100 µM (Platelet [23]): 17.4%
- Activity (Rattus norvegicus [34]): inactive
- IC50 (Platelet [26]): 480 µM

SMILES: CC(C)CCC1SC(=O)c2ccccc21 (racemic)
- IC50 (Platelet [1]): > 1000 µM
- IC50 (Platelet [26]): > 1000 µM

Source: ChEMBL document CHEMBL2163221, “Discovery of a potential anti-ischemic stroke agent: 3-pentylbenzo[c]thiophen-1(3H)-one” (J Med Chem, 2012)
